Laboratory results reported in PMC11886927 (Nature, 2025).
“Also recorded” adds a separate entry of the source.

Legend:
BA production = assay: Endogenously produced BA levels in faeces, liver and serum of supplemented mice; format: in vivo, mouse; details: daily for 14 days
Outline: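 Mice (WT, Nr1h4−/−, SPF, ABX) were dosed by daily oral gavage with deuterated or unlabelled conjugate (DMSO stock diluted in corn oil), 50 mg kg−1 day−1, 100 µl, for 14 days. Controls got DMSO plus corn oil. Faeces, liver and serum BAs were measured by HPLC-HRMS. Serum was extracted with 4 volumes methanol, sonicated 1 min, stirred 10 min, and spun 5,000g for 5 min. Groups were compared by Welch-corrected two-sided t-test.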

[1] = target: T1, full-length human FXR protein (Homo sapiens, UniProt Q96RI1); assay: DiscoverX cell-based protein–protein interaction assay on FXR, antagonist mode; details: for FXR antagonistic activity against GW4604-mediated activation (in words): tested range of concentrations
T1 sequence (Q96RI1 1-486): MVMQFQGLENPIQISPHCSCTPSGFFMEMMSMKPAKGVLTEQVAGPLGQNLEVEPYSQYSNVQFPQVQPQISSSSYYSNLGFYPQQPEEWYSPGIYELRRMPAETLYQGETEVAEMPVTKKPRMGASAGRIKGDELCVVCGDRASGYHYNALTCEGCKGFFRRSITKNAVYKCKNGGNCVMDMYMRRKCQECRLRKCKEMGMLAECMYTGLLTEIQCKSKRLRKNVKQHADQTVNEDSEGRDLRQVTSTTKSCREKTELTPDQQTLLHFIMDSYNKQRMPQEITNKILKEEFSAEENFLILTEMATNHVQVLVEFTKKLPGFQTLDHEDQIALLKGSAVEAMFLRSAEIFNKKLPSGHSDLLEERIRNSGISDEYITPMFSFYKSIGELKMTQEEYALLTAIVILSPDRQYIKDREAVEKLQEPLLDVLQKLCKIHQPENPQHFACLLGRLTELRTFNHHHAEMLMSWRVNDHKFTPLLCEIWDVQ

FXR = details: cited from earlier work
[2] = target: T2, recombinant human VNN1 (ΔN490aa truncated) (Homo sapiens, UniProt O95497); assay: VNN1 in vitro assay with pantetheine derivatives; format: biochemical; details: 0.01 μM VNN1, 37 °C, 15 min, pantothenic acid formation, n = 3, mean ± s.d.
T2 sequence (O95497 22-490 limits assumed): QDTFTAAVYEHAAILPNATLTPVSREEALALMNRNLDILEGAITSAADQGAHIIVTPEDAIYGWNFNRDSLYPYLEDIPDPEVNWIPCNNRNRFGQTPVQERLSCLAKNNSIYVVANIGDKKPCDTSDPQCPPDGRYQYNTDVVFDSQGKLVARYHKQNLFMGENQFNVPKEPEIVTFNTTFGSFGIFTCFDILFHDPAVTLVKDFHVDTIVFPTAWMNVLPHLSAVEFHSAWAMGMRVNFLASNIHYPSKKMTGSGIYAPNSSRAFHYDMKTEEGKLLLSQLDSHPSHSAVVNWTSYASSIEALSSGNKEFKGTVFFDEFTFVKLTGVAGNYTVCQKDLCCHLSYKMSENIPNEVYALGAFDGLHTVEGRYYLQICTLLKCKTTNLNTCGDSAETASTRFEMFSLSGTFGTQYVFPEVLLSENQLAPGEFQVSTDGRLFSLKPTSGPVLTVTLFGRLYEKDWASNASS
Outline: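 Recombinant human ΔN490aa VNN1 (C-terminal His tag, in PBS pH 7.0) was mixed 1:1 with substrate (pantetheine or cholic acid–pantetheine derivative) in PBS pH 7.0. Final enzyme was 0.01 µM and final substrate 20–640 µM. Reactions ran 15 min at 37 °C and were quenched with methanol. Pantothenic acid was quantified by HPLC-HRMS (ESI+, m/z 220.1180) against a calcium pantothenate standard curve. Initial velocities were fitted to saturation kinetics; three independent assays used the same enzyme batch.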

[3] = target: T1, full-length human FXR protein; assay: DiscoverX cell-based protein–protein interaction assay on FXR, agonist mode; details: any of the tested concentrations
Outline: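 CHO-K1 cells (mycoplasma-negative, not authenticated) expressing full-length human FXR with an SRC-derived co-activator peptide fusion. Cells were grown in charcoal-dextran-filtered serum, then given 5X sample for 3–16 h at 37 °C or room temperature. Signal came from PathHunter chemiluminescent detection (1 h, room temperature). Activity (%) was set against vehicle RLU and GW4064 maximum, with duplicates at each concentration.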

C[C@H](CCC(=O)O)[C@H]1CC[C@H]2[C@@H]3[C@H](O)C[C@@H]4C[C@H](O)CC[C@]4(C)[C@H]3CC[C@]12C [CDCA, chenodeoxycholic acid]
BA levels in the liver and serum of WT and Nr1h4^−/− mice (BA production): not significantly affected

C[C@H](CCC(=O)NCCS(=O)(=O)O)[C@H]1CC[C@H]2[C@@H]3[C@@H](O)[C@@H](O)[C@@H]4C[C@H](O)CC[C@]4(C)[C@H]3CC[C@]12C [TβMCA, Tauro-β-muricholic acid]
FXR antagonistic activity against GW4604-mediated activation (in words) [1]: did not show FXR antagonistic effects; also recorded: inactive
FXR antagonism as previously reported (FXR): weak, mouse-specific FXR antagonist

CC(C)(CO)[C@@H](O)C(=O)NCCC(=O)NCCS [pantetheine]
Vmax, hydrolysis by VNN1 [2]: 2.13 ± 0.37 min⁻¹

CSCCNC(=O)CC[C@@H](C)[C@H]1CC[C@H]2[C@@H]3[C@@H](O)[C@@H](O)[C@@H]4C[C@H](O)CC[C@]4(C)[C@H]3CC[C@]12C [βMCA–MCY]
IC50 ([1]; read-out: IC50, antagonistic activity against GW4604-mediated activation of FXR, agonist challenge GW4064 0.37 μM (EC80), CHO-K1 cells, duplicate): 104 µM
FXR antagonistic activity against GW4604-mediated activation (in words) [1]: strong FXR antagonistic effects
FXR agonist activity (in words) [3]: no FXR agonistic effects
